Source: ChEMBL document CHEMBL2417509, “Synthesis and biological evaluation of prodigiosene conjugates of porphyrin, estrone and 4-hydroxytamoxifen” (2013)

How the values were obtained:
Assay type in all cases: functional
K562 = assay: Cytotoxicity against human K562 cells after 2 days by sulforhodamine B assay; conditions: K562, 48 h
Summary of the method: (§1)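 NCI60 multi-dose screen, 59 human tumour lines available. Cells exposed to compound across a 5-log mol/L concentration range for 2 days, then fixed and stained with sulphorhodamine B, optical density read. Growth inhibition calculated against time-zero control and untreated cells. GI50 derived from the dose series, average of two replicates.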

[1] = Cytotoxicity against human Hs578T cells after 2 days by sulforhodamine B assay; conditions: Hs-578T, 48 h; summary of the method: as §1
PC-3 = assay: Cytotoxicity against human PC3 cells after 2 days by sulforhodamine B assay; conditions: PC-3, 48 h; summary of the method: as §1
RPMI-8226 = assay: Cytotoxicity against human RPMI8226 cells after 2 days by sulforhodamine B assay; conditions: RPMI-8226, 48 h; summary of the method: as §1
SK-MEL-2 = assay: Cytotoxicity against human SK-MEL-2 cells after 2 days by sulforhodamine B assay; conditions: SK-MEL-2, 48 h; summary of the method: as §1
IGROV-1 = assay: Cytotoxicity against human IGROV1 cells after 2 days by sulforhodamine B assay; conditions: IGROV-1, 48 h; summary of the method: as §1
Malme-3M = assay: Cytotoxicity against human MALME-3M cells after 2 days by sulforhodamine B assay; conditions: 48 h; summary of the method: as §1
COLO 205 = assay: Cytotoxicity against human COLO205 cells after 2 days by sulforhodamine B assay; conditions: COLO 205, 48 h; summary of the method: as §1
MCF7 = assay: Cytotoxicity against human MCF7 cells after 2 days by sulforhodamine B assay; conditions: MCF7, 48 h; summary of the method: as §1
UO-31 = assay: Cytotoxicity against human UO31 cells after 2 days by sulforhodamine B assay; conditions: UO-31, 48 h
Summary of the method: (§2)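 NCI DTP NCI60 multi-dose screen (59 human tumour lines available). Cells exposed to compound over a 5-log mol/L concentration range for 2 days, then fixed and stained with sulphorhodamine B, with optical density read. Growth inhibition calculated relative to time-zero cells and untreated cells, giving GI50 (half-maximal growth inhibition concentration). Average of two replicates.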

UACC-62 = assay: Cytotoxicity against human UACC62 cells after 2 days by sulforhodamine B assay; conditions: UACC-62, 48 h; summary of the method: as §2
HCC 2998 = assay: Cytotoxicity against human HCC2998 cells after 2 days by sulforhodamine B assay; conditions: HCC 2998, 48 h; summary of the method: as §1
SK-MEL-28 = assay: Cytotoxicity against human SK-MEL-28 cells after 2 days by sulforhodamine B assay; conditions: SK-MEL-28, 48 h; summary of the method: as §1
SK-MEL-5 = assay: Cytotoxicity against human SK-MEL-5 cells after 2 days by sulforhodamine B assay; conditions: SK-MEL-5, 48 h; summary of the method: as §1
SNB-75 = assay: Cytotoxicity against human SNB75 cells after 2 days by sulforhodamine B assay; conditions: SNB-75, 48 h; summary of the method: as §2
ACHN = assay: Cytotoxicity against human ACHN cells after 2 days by sulforhodamine B assay; conditions: 48 h; summary of the method: as §1
HOP-62 = assay: Cytotoxicity against human HOP62 cells after 2 days by sulforhodamine B assay; conditions: HOP-62, 48 h; summary of the method: as §1
MDA-MB-231 = assay: Cytotoxicity against human MDA-MB-231 cells after 2 days by sulforhodamine B assay; conditions: MDA-MB-231, 48 h; summary of the method: as §1
NCI-H226 = assay: Cytotoxicity against human NCI-H226 cells after 2 days by sulforhodamine B assay; conditions: NCI-H226, 48 h; summary of the method: as §1
KM12 = assay: Cytotoxicity against human KM12 cells after 2 days by sulforhodamine B assay; conditions: KM12, 48 h; summary of the method: as §1
OVCAR-3 = assay: Cytotoxicity against human OVCAR3 cells after 2 days by sulforhodamine B assay; conditions: OVCAR-3, 48 h; summary of the method: as §1
UACC-257 = assay: Cytotoxicity against human UACC257 cells after 2 days by sulforhodamine B assay; conditions: UACC-257, 48 h; summary of the method: as §2
OVCAR-8 = assay: Cytotoxicity against human OVCAR8 cells after 2 days by sulforhodamine B assay; conditions: OVCAR-8, 48 h; summary of the method: as §1
SR = assay: Cytotoxicity against human SR cells after 2 days by sulforhodamine B assay; conditions: 48 h; summary of the method: as §2
HCT-15 = assay: Cytotoxicity against human HCT15 cells after 2 days by sulforhodamine B assay; conditions: HCT-15, 48 h; summary of the method: as §1
HL-60(TB) = assay: Cytotoxicity against human HL-60(TB) cells after 2 days by sulforhodamine B assay; conditions: HL-60, 48 h
Summary of the method: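 NCI60 multi-dose screen: cells exposed to compound over a 5-log mol/L concentration range for 2 days, then fixed and stained with sulphorhodamine B and optical density read. Growth inhibition calculated relative to time-zero control and untreated cells; GI50 reported as average of two replicates.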

CCRF-CEM = assay: Cytotoxicity against human CCRF-CEM cells after 2 days by sulforhodamine B assay; conditions: 48 h; summary of the method: as §1
BT-549 = assay: Cytotoxicity against human BT549 cells after 2 days by sulforhodamine B assay; conditions: BT-549, 48 h; summary of the method: as §1
RXF 393 = assay: Cytotoxicity against human RXF393 cells after 2 days by sulforhodamine B assay; conditions: RXF 393, 48 h; summary of the method: as §1
SW-620 = assay: Cytotoxicity against human SW620 cells after 2 days by sulforhodamine B assay; conditions: SW-620, 48 h; summary of the method: as §2
[2] = read-out: LC50 (the source's name)

COc1cc(-c2ccc[nH]2)[nH]c1/C=C1\N=C(C)C(C(=O)CCC(=O)Oc2ccc3c(c2)CC[C@@H]2[C@@H]3CC[C@]3(C)C(=O)CC[C@@H]23)=C1C
GI50 (K562): 4.23 µM
LC50 (concentration killing 50% of cells) (K562): > 100 µM
TGI (K562): > 100 µM
GI50 [1]: 14.2 µM
TGI [1]: > 100 µM
CC50 [1, 2]: > 100 µM
GI50 (PC-3): 7.45 µM
LC50 (concentration killing 50% of cells) (PC-3): > 100 µM
TGI (PC-3): > 100 µM
GI50 (RPMI-8226): 6.86 µM
LC50 (concentration killing 50% of cells present at time zero) (RPMI-8226): > 100 µM
TGI (RPMI-8226): > 100 µM
GI50 (SK-MEL-2): 15.6 µM
LC50 (SK-MEL-2): > 100 µM
TGI (SK-MEL-2): 58.8 µM
GI50 (IGROV-1): 8.4 µM
LC50 (IGROV-1): > 100 µM
TGI (IGROV-1): > 100 µM
GI50 (Malme-3M): 29 µM
LC50 (Malme-3M): > 100 µM
TGI (Malme-3M): > 100 µM
GI50 (COLO 205): 21.6 µM
LC50 (concentration killing 50% of cells) (COLO 205): > 100 µM
TGI (COLO 205): > 100 µM
GI50 (MCF7): 1.91 µM
LC50 (concentration giving 50% net cell kill) (MCF7): > 100 µM
TGI (MCF7): > 100 µM
GI50 (UO-31): 4.15 µM
LC50 (UO-31): > 100 µM
TGI (UO-31): 31 µM
GI50 (UACC-62): 3.71 µM
TGI (UACC-62): 17.6 µM
CC50 (UACC-62; [2]): 65.1 µM
GI50 (HCC 2998): 17 µM
LC50 (50% lethal concentration) (HCC 2998): > 100 µM
TGI (HCC 2998): > 100 µM
GI50 (SK-MEL-28): 75 µM
LC50 (SK-MEL-28): > 100 µM
TGI (SK-MEL-28): > 100 µM
GI50 (SK-MEL-5): 3.5 µM
LC50 (concentration killing 50% of cells) (SK-MEL-5): 68.8 µM
TGI (SK-MEL-5): 19.6 µM
GI50 (SNB-75): 59.1 µM
LC50 (concentration killing 50% of starting cells) (SNB-75): > 100 µM
TGI (SNB-75): > 100 µM
GI50 (ACHN): 5.83 µM
LC50 (concentration killing 50% of cells) (ACHN): > 100 µM
TGI (ACHN): > 100 µM
GI50 (HOP-62): 18.3 µM
TGI (HOP-62): 65.9 µM
CC50 (HOP-62; [2]): > 100 µM
GI50 (MDA-MB-231): 0.27 µM
LC50 (MDA-MB-231): 23 µM
TGI (MDA-MB-231): 1.21 µM
GI50 (NCI-H226): 11.1 µM
LC50 (NCI-H226): > 100 µM
TGI (NCI-H226): > 100 µM
GI50 (KM12): 6.25 µM
LC50 (KM12): > 100 µM
TGI (KM12): > 100 µM
GI50 (OVCAR-3): 17.6 µM
LC50 (OVCAR-3): > 100 µM
TGI (OVCAR-3): > 100 µM
GI50 (UACC-257): 97.6 µM
TGI (UACC-257): > 100 µM
CC50 (UACC-257; [2]): > 100 µM
GI50 (OVCAR-8): 8.36 µM
LC50 (OVCAR-8): > 100 µM
TGI (OVCAR-8): > 100 µM
GI50 (SR): 0.72 µM
LC50 (concentration giving 50% net cell kill) (SR): > 100 µM
TGI (SR): > 100 µM
GI50 (HCT-15): 2.6 µM
LC50 (HCT-15): > 100 µM
TGI (HCT-15): > 100 µM
GI50 (HL-60(TB)): 55.8 µM
TGI (HL-60(TB)): > 100 µM
CC50 (HL-60(TB); [2]): > 100 µM
GI50 (CCRF-CEM): 0.54 µM
TGI (CCRF-CEM): > 100 µM
CC50 (CCRF-CEM; [2]): > 100 µM
GI50 (BT-549): 15.6 µM
LC50 (concentration killing 50% of cells present at time zero) (BT-549): > 100 µM
TGI (BT-549): > 100 µM
GI50 (RXF 393): 11.7 µM
LC50 (concentration killing 50% of cells) (RXF 393): > 100 µM
TGI (RXF 393): > 100 µM
GI50 (SW-620): 0.77 µM
LC50 (concentration killing 50% of cells) (SW-620): > 100 µM
TGI (SW-620): > 100 µM
